Results published in ChEMBL document CHEMBL2417404, “Synthesis and structure-activity relationship (SAR) of 2-methyl-4-oxo-3-oxetanylcarbamic acid esters, a class of potent N-acylethanolamine acid amidase (NAAA) inhibitors” (J Med Chem, 2013).

How the values were obtained:
[1] = target: T1, N-acylethanolamine-hydrolyzing acid amidase (Rattus norvegicus, UniProt Q5KTC7); test: Inhibition of Sprague Dawley rat lung native NAAA enzyme using heptadecenoylethanolamide as substrate preincubated for 30 mins followed by substrate addition measured after 30 mins by UPLC-MS analysis
T1 sequence (Q5KTC7 whole entry): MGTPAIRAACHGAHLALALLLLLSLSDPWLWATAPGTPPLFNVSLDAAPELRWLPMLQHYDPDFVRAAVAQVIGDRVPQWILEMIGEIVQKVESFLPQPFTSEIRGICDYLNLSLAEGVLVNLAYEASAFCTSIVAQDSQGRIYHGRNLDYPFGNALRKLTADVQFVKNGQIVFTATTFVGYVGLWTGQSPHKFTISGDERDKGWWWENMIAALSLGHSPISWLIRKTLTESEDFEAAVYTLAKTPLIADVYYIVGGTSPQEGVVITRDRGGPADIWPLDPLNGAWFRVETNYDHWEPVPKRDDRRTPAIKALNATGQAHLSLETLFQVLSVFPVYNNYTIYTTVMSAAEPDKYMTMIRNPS
Outline: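 Native enzyme from lungs of male Sprague-Dawley rats (275-300 g). Lungs were homogenized in 20 mM Tris-HCl pH 7.4 with 0.32 M sucrose, spun at 800g, then the supernatant at 12000g. The pellet was freeze/thawed in PBS, and the final 105000g pellet was used. Protein (10 μg) was preincubated with compound or vehicle for 30 min at 37 °C in NaH2PO4/citrate buffer pH 4.5 with 0.1% Triton X-100 and 3 mM DTT. Then 50 μM substrate, 37 °C, 30 min, duplicates. Heptadecenoic acid quantified against heptadecanoic acid internal standard. IC50 by fixed-slope nonlinear regression.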

[2] = target: T2, Acid ceramidase (Rattus norvegicus) (UniProt Q6P7S1); test: Inhibition of rat lung acid ceramidase overexpressed in HEK293 cells using N-Lauroyl ceramide as substrate preincubated at 10 uM for 30 mins followed by substrate addition by LC-MS analysis; type: cell-based
T2 sequence (whole entry): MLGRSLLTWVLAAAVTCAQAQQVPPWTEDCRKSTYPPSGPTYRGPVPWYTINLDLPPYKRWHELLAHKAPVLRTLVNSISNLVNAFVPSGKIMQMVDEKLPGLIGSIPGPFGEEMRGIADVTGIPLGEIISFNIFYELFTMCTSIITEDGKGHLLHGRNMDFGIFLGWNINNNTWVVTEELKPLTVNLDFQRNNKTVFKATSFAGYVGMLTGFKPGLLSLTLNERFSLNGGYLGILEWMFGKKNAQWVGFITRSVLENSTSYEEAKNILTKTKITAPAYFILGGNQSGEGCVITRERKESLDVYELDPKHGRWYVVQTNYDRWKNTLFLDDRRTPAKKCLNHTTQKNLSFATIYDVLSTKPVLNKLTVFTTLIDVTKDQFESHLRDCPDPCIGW
Outline: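 Enzyme (25 μg) from HEK293 cells overexpressing rat AC was preincubated with compound for 30 min at 37 °C in 100 mM NaH2PO4, 100 mM trisodium citrate, 0.1% Triton X-100, 3 mM DTT, pH 4.5. Then 100 μM N-lauroyl ceramide was added. Lauric acid (m/z 199) was measured by negative-ion LC-MS with heptadecanoic acid (m/z 269) as internal standard.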

[3] = target: T3, Fatty-acid amide hydrolase 1 (Rattus norvegicus) (UniProt P97612); test: Inhibition of rat brain FAAH using [3H]anandamide as substrate preincubated at 10 uM for 10 mins followed by substrate addition by liquid scintillation counting
T3 sequence (whole entry): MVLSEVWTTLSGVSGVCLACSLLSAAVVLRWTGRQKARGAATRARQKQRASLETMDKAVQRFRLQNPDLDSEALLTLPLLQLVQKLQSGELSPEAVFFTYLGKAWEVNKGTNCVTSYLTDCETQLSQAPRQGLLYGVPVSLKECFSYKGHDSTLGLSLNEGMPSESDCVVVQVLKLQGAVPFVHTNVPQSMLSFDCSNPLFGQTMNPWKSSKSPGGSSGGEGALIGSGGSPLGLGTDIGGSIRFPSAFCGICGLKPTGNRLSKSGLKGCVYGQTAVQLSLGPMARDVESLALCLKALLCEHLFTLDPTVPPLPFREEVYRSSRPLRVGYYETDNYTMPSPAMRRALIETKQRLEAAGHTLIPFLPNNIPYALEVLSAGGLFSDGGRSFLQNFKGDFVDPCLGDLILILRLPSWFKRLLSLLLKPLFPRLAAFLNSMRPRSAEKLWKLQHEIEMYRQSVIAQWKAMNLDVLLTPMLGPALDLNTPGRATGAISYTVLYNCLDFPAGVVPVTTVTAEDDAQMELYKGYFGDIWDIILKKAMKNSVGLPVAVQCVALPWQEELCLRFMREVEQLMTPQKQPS
Outline: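 Rat brain homogenate (50 μg protein) was preincubated with compound for 10 min. Then 30 min at 37 °C with 1 μM cold AEA plus 0.6 nM [3H]AEA in 50 mM Tris pH 7.4 containing 0.05% fatty-acid-free BSA. Stopped with cold CHCl3/MeOH 1:1, and the aqueous phase was counted.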

[4] = Selectivity ratio of IC50 for rat NAAA to IC50 for human NAAA
[5] = target: T4, N-acylethanolamine-hydrolyzing acid amidase (Homo sapiens, UniProt Q02083); test: Inhibition of C-terminal His-6-tagged recombinant human spleen NAAA enzyme expressed in HEK293 cells; type: cell-based
T4 sequence (Q02083 whole entry): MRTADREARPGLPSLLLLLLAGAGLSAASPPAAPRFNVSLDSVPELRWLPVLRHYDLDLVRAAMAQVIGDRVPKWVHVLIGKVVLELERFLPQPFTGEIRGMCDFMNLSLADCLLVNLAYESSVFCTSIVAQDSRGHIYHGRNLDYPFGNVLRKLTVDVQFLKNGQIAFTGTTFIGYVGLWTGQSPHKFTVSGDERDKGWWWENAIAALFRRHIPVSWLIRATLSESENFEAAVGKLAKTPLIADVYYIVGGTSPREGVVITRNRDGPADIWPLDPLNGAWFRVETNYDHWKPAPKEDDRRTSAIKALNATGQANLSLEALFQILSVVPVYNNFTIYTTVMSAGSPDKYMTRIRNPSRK
Outline: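 Stable HEK293 clone (G418 selection) expressing h-NAAA; cell pellets sonicated, then membrane fraction prepared by centrifugation with a freeze/thaw step. 10 μg protein preincubated 30 min at 37 °C with inhibitor in citrate/phosphate buffer pH 4.5 (0.1% Triton X-100, 3 mM DTT). Duplicates then given 50 μM 10-cis-heptadecenoylethanolamide for 30 min at 37 °C. Heptadecenoic acid measured by UPLC-MS; IC50 from fixed-slope nonlinear regression.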

In the case of `CCCCCCCC(C)OC(=O)N[C@H]1C(=O)O[C@H]1C` (mixture of isomers), the IC50 ([1]; read-out: IC50) is reported as 0.06 µM.

`C[C@@H]1OC(=O)[C@@H]1NC(=O)OCCCc1ccccc1` showed an IC50 ([1]; read-out: IC50) of 0.09 µM.

With `C[C@@H]1OC(=O)[C@@H]1NC(=O)OCCCCCc1ccccc1` the inhibition [2] was under 10%, the inhibition [3] was under 10% and the Ratio IC50 [4] was 2.

With `CC(CCCCc1ccccc1)OC(=O)N[C@H]1C(=O)O[C@H]1C` (single isomer, unassigned; diastereomer 1) the IC50 ([1]; read-out: IC50) was 0.018 µM.

For `CCCCCCC[C@@H](C)OC(=O)N[C@H]1C(=O)O[C@H]1C`, the IC50 ([1]; read-out: IC50) was 0.27 µM.

`CC(C)C(CCCCc1ccccc1)OC(=O)N[C@H]1C(=O)O[C@H]1C` (single isomer, unassigned; diastereomer 2) showed an IC50 ([1]; read-out: IC50) of 12.2 µM.

`CCCCCOC(=O)N[C@H]1C(=O)O[C@H]1C` gave an IC50 ([1]; read-out: IC50) of 0.76 µM.

With `C[C@@H]1OC(=O)[C@@H]1N(C)C(=O)OCCCCCc1ccccc1` the IC50 [1] was “Not Active”.

`C[C@@H]1OC(=O)[C@@H]1NC(=O)OCc1ccc(-c2ccccc2)cc1` showed an inhibition [2] of 30% and an inhibition [3] of under 10%.

Compound `C[C@@H]1OC(=O)[C@@H]1NC(=O)OCCCOCc1ccccc1` has an inhibition [2] of under 10%, an IC50 [5] of 0.02 µM and an inhibition [3] of under 10%. The Ratio IC50 [4] was 2.

`CC(CCCCc1ccccc1)OC(=O)N[C@H]1C(=O)O[C@H]1C` (single isomer, unassigned; diastereomer 2) gave an IC50 ([1]; read-out: IC50) of 5.1 µM.

With `CCCCCCC[C@H](C)OC(=O)N[C@H]1C(=O)O[C@H]1C` the inhibition [2] was 45%, the inhibition [3] was 19% and the Ratio IC50 [4] was 2.

With `C[C@@H]1OC(=O)[C@@H]1NC(=O)OCc1cccc(-c2ccccc2)c1` the IC50 ([1]; read-out: IC50) was 23 µM.

`CC(C)C(CCCCc1ccccc1)OC(=O)N[C@H]1C(=O)O[C@H]1C` (stereo partly drawn) gave an IC50 ([1]; read-out: IC50) of 0.08 µM.

`CC(CCCCc1ccccc1)OC(=O)N[C@H]1C(=O)O[C@H]1C` (mixture of isomers) gave an IC50 ([1]; read-out: IC50) of 0.029 µM.

Compound `C[C@@H]1OC(=O)[C@@H]1NC(=O)OCCCCCC1CCCCC1` has an inhibition [2] of under 10%, an IC50 ([1]; read-out: IC50) of 0.013 µM and an inhibition [3] of under 10%. It also gave a Ratio IC50 [4] of 2.

For `C[C@H]1OC(=O)[C@@H]1NC(=O)OCCCCCc1ccccc1`, the IC50 ([1]; read-out: IC50) was 0.02 µM.
